Measured values taken from ChEMBL document CHEMBL4411269, “Required Immunoproteasome Subunit Inhibition Profile for Anti-Inflammatory Efficacy and Clinical Candidate KZR-616 ((2 S,3 R)- N-(( S)-3-(Cyclopent-1-en-1-yl)-1-(( R)-2-methyloxiran-2-yl)-1-oxopropan-2-yl)-3-hydroxy-3-(4-methoxyphenyl)-2-(( S)-2-(2-morpholinoacetamido)propanamido)propenamide)” (J Med Chem, 2018).
Converted amounts (≈) assume the structure as drawn. The source made the active and inactive calls. The calls are words filed in the database; no cut-off is given here.

Key:
[1] = Solubility of the compound in phosphate buffer at pH 7.2 at 10 mg/ml after 24 hrs by HPLC-UV method; type: physicochemical
In short: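 Compound shaken at a target 10 mg/mL in 50 mM potassium phosphate buffer for 24 h at 25 °C, then centrifuged at 15 000 rpm for 15 min. Supernatant diluted 100-fold in DMSO and quantified by HPLC-UV (220/254/280 nm) against a three-level DMSO standard curve, in duplicate.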

[2] = molecular target: T1, Proteasome Macropain subunit MB1 (Homo sapiens, UniProt P28074); experiment: Inhibition of 20S proteosome beta 5 in human MOLT4 cells by ELISA; type: cell-based
T1 sequence (P28074 whole entry): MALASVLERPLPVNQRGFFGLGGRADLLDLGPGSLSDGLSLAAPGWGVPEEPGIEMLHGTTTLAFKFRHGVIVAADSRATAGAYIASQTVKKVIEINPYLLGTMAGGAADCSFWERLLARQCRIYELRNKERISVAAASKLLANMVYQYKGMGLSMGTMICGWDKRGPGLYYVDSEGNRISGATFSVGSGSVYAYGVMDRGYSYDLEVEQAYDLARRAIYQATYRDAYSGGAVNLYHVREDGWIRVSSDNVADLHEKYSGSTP

[3] = molecular target: T2, Proteasome subunit beta type-9 (Homo sapiens, UniProt P28065); experiment: Inhibition of LMP2 in human MOLT4 cells by ELISA; type: cell-based
T2 sequence (P28065 whole entry): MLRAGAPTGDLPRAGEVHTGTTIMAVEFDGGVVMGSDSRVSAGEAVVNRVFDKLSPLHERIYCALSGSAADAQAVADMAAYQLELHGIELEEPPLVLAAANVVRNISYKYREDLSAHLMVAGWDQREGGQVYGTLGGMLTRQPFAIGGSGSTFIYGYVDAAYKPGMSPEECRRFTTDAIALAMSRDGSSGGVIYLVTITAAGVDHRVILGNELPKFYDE

[4] = molecular target: T3, Proteasome subunit beta type-10 (Homo sapiens, UniProt P40306); experiment: Inhibition of MECL1 in human MOLT4 cells by ELISA; type: cell-based
T3 sequence (P40306 whole entry): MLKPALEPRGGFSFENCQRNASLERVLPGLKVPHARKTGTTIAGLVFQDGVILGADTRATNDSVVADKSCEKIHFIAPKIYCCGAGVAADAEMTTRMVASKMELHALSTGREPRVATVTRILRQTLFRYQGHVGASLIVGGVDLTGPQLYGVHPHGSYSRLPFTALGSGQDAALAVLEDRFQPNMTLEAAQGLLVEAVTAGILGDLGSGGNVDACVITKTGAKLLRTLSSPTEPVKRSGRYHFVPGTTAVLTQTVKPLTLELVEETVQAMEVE

[5] = molecular target: T4, Proteasome subunit beta type-8 (Mus musculus, UniProt P28063); experiment: Inhibition of LMP7 in mouse A20 cells by ELISA; type: cell-based
T4 sequence (P28063 whole entry): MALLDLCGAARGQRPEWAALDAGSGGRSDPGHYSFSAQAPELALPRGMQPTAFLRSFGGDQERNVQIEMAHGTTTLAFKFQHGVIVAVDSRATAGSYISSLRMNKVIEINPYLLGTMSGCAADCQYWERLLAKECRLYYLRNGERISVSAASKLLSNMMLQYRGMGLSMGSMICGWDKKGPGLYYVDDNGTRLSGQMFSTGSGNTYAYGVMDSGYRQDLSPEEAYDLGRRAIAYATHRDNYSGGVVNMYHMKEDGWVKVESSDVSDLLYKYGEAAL
In short: (§1)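 Mouse A20 B-cell lymphoma cell lysate (1 mg/mL, hypotonic 20 mM Tris pH 8, 5 mM EDTA) treated with serially diluted compound for 1 h at 25 °C. Then 5 μM biotinylated active-site probe for 2 h at 25 °C, guanidine denaturation and streptavidin bead capture. Subunit-specific antibody and HRP chemiluminescence, signal normalized to protein, IC50 from percent activity versus DMSO controls.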

[6] = molecular target: T5, Proteasome subunit beta type-5 (Mus musculus, UniProt O55234); experiment: Inhibition of 20S proteosome beta 5 in mouse A20 cells by ELISA; type: cell-based
T5 sequence (O55234 whole entry): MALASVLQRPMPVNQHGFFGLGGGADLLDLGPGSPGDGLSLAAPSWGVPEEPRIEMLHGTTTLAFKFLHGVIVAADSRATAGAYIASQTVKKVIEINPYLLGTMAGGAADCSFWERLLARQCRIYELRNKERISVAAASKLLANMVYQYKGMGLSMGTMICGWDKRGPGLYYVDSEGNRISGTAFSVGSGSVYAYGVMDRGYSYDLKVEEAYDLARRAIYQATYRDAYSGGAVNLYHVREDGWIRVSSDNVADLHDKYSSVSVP

[7] = molecular target: T6, Proteasome subunit beta type-9 (Mus musculus, UniProt P28076); experiment: Inhibition of LMP2 in mouse A20 cells by ELISA; type: cell-based; in short: as §1
T6 sequence (P28076 whole entry): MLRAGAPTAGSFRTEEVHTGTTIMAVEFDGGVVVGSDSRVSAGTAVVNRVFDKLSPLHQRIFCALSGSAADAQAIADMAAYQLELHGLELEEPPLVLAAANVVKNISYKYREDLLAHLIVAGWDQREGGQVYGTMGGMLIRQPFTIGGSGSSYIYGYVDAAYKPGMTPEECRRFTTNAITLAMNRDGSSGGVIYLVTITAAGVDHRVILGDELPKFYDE

[8] = molecular target: T7, Proteasome subunit beta type-10 (Mus musculus, UniProt O35955); experiment: Inhibition of MECL1 in mouse A20 cells by ELISA; type: cell-based; in short: as §1
T7 sequence (O35955 whole entry): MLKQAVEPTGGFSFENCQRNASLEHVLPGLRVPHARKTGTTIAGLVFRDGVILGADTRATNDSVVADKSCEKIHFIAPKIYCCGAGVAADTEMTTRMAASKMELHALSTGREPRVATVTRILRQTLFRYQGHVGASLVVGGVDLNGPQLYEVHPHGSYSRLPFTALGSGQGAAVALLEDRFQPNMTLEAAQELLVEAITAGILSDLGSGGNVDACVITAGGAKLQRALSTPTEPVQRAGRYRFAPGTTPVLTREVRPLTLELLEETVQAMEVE

PBMC [9] = experiment: Antiinflammatory activity in human PBMC assessed as reduction in LPS-stimulated p40 subunit of […] expression at 250 nM preincubated for 1 hr followed by LPS stimulation measured after 24 hrs by ELISA; type: functional, cell-based
In short: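 Cryopreserved healthy-donor PBMC in RPMI 1640 with 5% heat-inactivated FBS, 250 000 cells/well. Compound (0.1% DMSO final) for 1 h at 37 °C, 5% CO2, then 4 washes with medium. Stimulated with 1 μg/mL LPS for 24 h; supernatant TNFα, IL-6 and IL-12/23p40 by electrochemiluminescent immunoassay. Mean level relative to DMSO controls, n = 6.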

PBMC [10] = experiment: Antiinflammatory activity in human PBMC assessed as reduction in anti-CD3/CD28 antibody-stimulated IFN-gamma expression at 250 nM preincubated for 1 hr followed by anti-CD3/CD28 antibody stimulation measured after 24 hrs by ELISA; type: functional, cell-based
In short: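 Healthy-donor PBMC, thawed from cryopreservation, 250 000 cells/well in RPMI 1640/5% FBS. Pretreated 1 h at 37 °C with compound alone or combined (0.1% DMSO final), washed 4 times, then stimulated 24 h with anti-CD3 and anti-CD28 antibodies. TNFα and IFNγ in supernatants by electrochemiluminescent ELISA; expressed relative to DMSO-treated controls (n = 6).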

Cc1ccc(CC[C@H](NC(=O)[C@H](Cc2ccccc2)NC(=O)[C@H](CC(C)C)NC(=O)CN2CCCCCC2)C(=O)[C@@]2(C)CO2)cc1
solubility at 24 h [1]: 7 µg/mL (≈ 11.1 µM) | IC50 [2]: 486 nM | IC50 [3]: > 25000 nM | IC50 [4]: 71 nM | IC50 [5]: 1920 nM | IC50 [6]: 378 nM | IC50 [7]: > 25000 nM | IC50 [8]: 305 nM | Activity (PBMC [9]): inactive | Activity (PBMC [10]): inactive

COc1ccc([C@@H](O)[C@H](NC(=O)[C@H](C)NC(=O)CN2CCOCC2)C(=O)N[C@@H](CC2=CCCC2)C(=O)[C@@]2(C)CO2)cc1 [ZETOMIPZOMIB]
solubility at 24 h [1]: 7070 µg/mL (≈ 12100 µM) | IC50 [2]: 688 nM | IC50 [3]: 131 nM | IC50 [4]: 623 nM | IC50 [5]: 57 nM | IC50 [6]: 483 nM | IC50 [7]: 179 nM | IC50 [8]: 522 nM | Activity (PBMC [9]): Active | Activity (PBMC [10]): Active

COc1ccc(C[C@H](NC(=O)[C@@H](C)NC(=O)[C@H]2CC[C@H](O)CC2)C(=O)N[C@@H](CC2=CCCC2)C(=O)[C@@]2(C)CO2)cc1
solubility at 24 h [1]: 491 µg/mL (≈ 862 µM) | IC50 [2]: 2670 nM | IC50 [3]: 1850 nM | IC50 [4]: > 25000 nM | IC50 [5]: 374 nM | IC50 [6]: 2650 nM | IC50 [7]: 3960 nM
